Test results as given in ChEMBL document CHEMBL3227917, “Structure-activity relationships of dimeric Catharanthus alkaloids. 2. Experimental antitumor activities of N-substituted deacetylvinblastine amide (vindesine) sulfates” (J Med Chem, 1979).

Tests used:
[1] = Antitumor activity against mouse Gardner lymphosarcoma allografted in C3H mouse assessed as tumor growth inhibition at 0.20 mg/kg, ip administered daily for 8 to 10 days; type: functional; settings: route intraperitoneal, read-out: TGI
Outline: (§1)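 Gardner lymphosarcoma in C3H mice; sulfate salts unless noted, given ip daily for 8–10 days, treatment starting 8 days after tumor implantation. Tumor growth inhibition scored as –, 0–25%; +, 26–50%; ++, 51–75%; +++, 76–100%; T, lethal to ≥5 of 10 animals per group. Average of one or more tests.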

[2] = tested on: Mus musculus; assay: Toxicity in C3H mouse allografted with mouse Gardner lymphosarcoma assessed as lethality at 0.40 mg/kg, ip administered daily for 8 to 10 days; type: organism-based; parameters: dose 0.4 mg/kg, route intraperitoneal; settings: in vivo, 0.4 mg/kg
Outline: (§2)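 Tumor-bearing mice given sulfate salts ip daily for 8–10 days; values are the average of one or more tests. Toxic means lethal to ≥5 of 10 animals per group.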

[3] = tested on: Mus musculus; assay: Toxicity in C57BL/6 mouse allografted with mouse B16 cells assessed as animal death at 0.90 mg/kg, ip administered on days 1,5 and 9; type: organism-based; parameters: dose 0.9 mg/kg, route intraperitoneal; settings: in vivo, 0.9 mg/kg
Outline: (§3)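 B16 melanoma cells (10⁶ inoculum) implanted ip in C57BL/6 mice; groups of 10. Sulfate salts unless noted, given ip on days 1, 5 and 9. Single test. Survival prolongation is expressed as percent versus controls, with survivors counted on day 60. Toxic means deaths of ≥5 of 10 animals before the first control death.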

[4] = tested on: Mus musculus; assay: Toxicity in C3H mouse allografted with mouse Gardner lymphosarcoma assessed as lethality at 0.30 mg/kg, ip administered daily for 8 to 10 days; type: organism-based; parameters: dose 0.3 mg/kg, route intraperitoneal; settings: in vivo, 0.3 mg/kg; outline: as §2
[5] = tested on: B16; assay: Antitumor activity against mouse B16 cells allografted in C57BL/6 mouse assessed as prolongation of host survival at 0.30 mg/kg, ip administered on days 1,5 and 9; type: functional; settings: route intraperitoneal; outline: as §3
[6] = Antitumor activity against mouse Gardner lymphosarcoma allografted in C3H mouse assessed as tumor growth inhibition at 0.10 mg/kg, ip administered daily for 8 to 10 days; type: functional; settings: route intraperitoneal, read-out: TGI; outline: as §1
[7] = tested on: Mus musculus; assay: Toxicity in C57BL/6 mouse allografted with mouse B16 cells assessed as animal death at 0.60 mg/kg, ip administered on days 1,5 and 9; type: organism-based; parameters: dose 0.6 mg/kg, route intraperitoneal; settings: in vivo, 0.6 mg/kg; outline: as §3

CC[C@]1(O)C[C@H]2CN(CCc3c([nH]c4ccccc34)[C@@](C(=O)OC)(c3cc4c(cc3OC)N(C)[C@H]3[C@@](O)(C(=O)NC5CCSC5=O)[C@H](O)[C@]5(CC)C=CCN6CC[C@]43[C@@H]65)C2)C1.O=S(=O)(O)O (some centres not stated)
inhibition in vivo at 0.2 mg/kg [1]: 0%
Activity [2]: Toxic
Activity [3]: Toxic
Activity [4]: Toxic
survival at 0.3 mg/kg [5]: 94%
inhibition in vivo at 0.1 mg/kg [6]: 0%
Activity [7]: Toxic
